Bioassay records: PubChem BioAssay, several laboratories
dFosB act: activators of mouse delta FosB homodimer. activation, % at 25 µM. 340,000 tested, 0.99% active. purified delta FosB, TAMRA-CDK5 oligo fluorescence polarization; percent of positive-control signal above neutral wells;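 active = mean activation above about 17%, with every replicate also reaching it, limit read from the data, passing the limit was not always enough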
m5-HT2A agonist: agonists of mouse serotonin 5-HT2A receptor (HTR2A); activation, % at 7.6 µM; AID 624169; CHO-K1 mHTR2A beta-arrestin complementation, luminescence; percent of 30 µM serotonin response; 360,000 tested, 0.66% active;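 active = activation above a run cutoff, the mean activation of all tested compounds plus 3 SD, cut at about 14% in these data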;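 also: 0% = plate median of compound wells and 100% = 30 µM serotonin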
Target sequence (P35363 whole entry, looked up): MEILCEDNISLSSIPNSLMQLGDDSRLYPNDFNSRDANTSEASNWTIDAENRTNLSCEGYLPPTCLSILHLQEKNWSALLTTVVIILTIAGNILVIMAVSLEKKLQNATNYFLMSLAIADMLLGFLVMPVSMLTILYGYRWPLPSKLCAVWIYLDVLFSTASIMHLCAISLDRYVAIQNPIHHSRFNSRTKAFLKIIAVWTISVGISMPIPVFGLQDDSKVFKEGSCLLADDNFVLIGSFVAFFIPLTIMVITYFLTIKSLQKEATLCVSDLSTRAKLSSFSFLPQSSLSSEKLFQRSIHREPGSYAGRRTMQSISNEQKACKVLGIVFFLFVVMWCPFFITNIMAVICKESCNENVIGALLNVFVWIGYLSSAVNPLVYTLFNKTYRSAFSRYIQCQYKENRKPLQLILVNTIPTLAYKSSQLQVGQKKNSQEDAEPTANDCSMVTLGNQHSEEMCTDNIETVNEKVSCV
IMP-1 inhibitor: inhibitors of Pseudomonas aeruginosa IMP-1 metallo-beta-lactamase; inhibition, % at 5.6 µM; 290,000 tested, 0.45% active; purified IMP-1, nitrocefin hydrolysis, epi-absorbance fluorescence; AID 1556;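 active = inhibition above the mean plus 3 SD of all compounds in the same screening run, cut at about 4.5% in these data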;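 also: 0% = IMP-1 with DMSO and 100% = DMSO wells lacking enzyme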
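assay system = purified recombinant IMP-1 metallo-beta-lactamase enzyme | schedule = 15 min preincubation plus 25 min reaction at 25 °C | signal = Epi-absorbance fluorescence, 480 nm excitation, 530 nm emission | read-out basis = percent inhibition from optical density relative to buffer-blank wells | controls = IMP-1 with DMSO as 0%, enzyme-free DMSO as 100%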
VIM-2 inhibitor: inhibitors of Pseudomonas aeruginosa VIM-2 metallo-beta-lactamase; purified VIM-2, nitrocefin hydrolysis, epi-absorbance fluorescence; inhibition, % at 5.6 µM; 290,000 tested, 0.89% active; AID 1527;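 active = inhibition above the mean of all tested compounds plus 3 SD, cutoff set per screening run, cut at about 7.5% in these data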;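 also: red hydrolysis product quenches plate fluorescence so inhibitors raise well fluorescence; 0% = enzyme with DMSO and 100% = DMSO without enzyme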
* = called active by the depositor; ? = inconclusive; . = no result given. A selection: hits, their analogues and other compounds. The true share with any hit is near 2.5%.

SMILES	dFosB act	m5-HT2A agonist	IMP-1 inhibitor	VIM-2 inhibitor
Cc1ccc(S(=O)(=O)N2CCC(C(=O)NCCc3ccccn3)CC2)cc1	4	-1	-1	1
COc1cccc(/C=N/Nc2nn3cnnc3c3ccccc23)c1O	6	-2	-3	0
COC(=O)N/N=C1\CCCc2c(C)cc(C)cc21	-2	-2	-4	-3
Cc1ccc(NC(=O)c2cc3ccccc3oc2=N)cc1	6	1	-3	-2
COC(=O)c1sc(NC(=O)c2cccc([N+](=O)[O-])c2)c(C(N)=O)c1C	6	3	-2	-3
COc1cc2c(cc1OC)C(COc1ccc3c(C)cc(=O)oc3c1)N(C(=O)c1ccco1)CC2 (stereo not drawn)	?	0	2	0
O=C(Nc1ccc(N2CCCC2)cc1)C(c1ccccc1)c1ccccc1	77*	4	0	-2
CCOC(=O)C1=C(C)Nc2sc(C(=O)c3ccc(C)cc3)c(N)c2C1c1ccc(C(=O)OC)cc1 (stereo not drawn)	-4	5	-3	7.8*
COc1ccc(S(=O)(=O)NCC2CCCO2)c(Cl)c1Cl (stereo not drawn)	-4	-3	9.2*	-1
COc1ccc(C(C[N+](=O)[O-])c2c(C)[nH]c3ccccc23)cc1OC (stereo not drawn)	-6	1	13*	0
CC(NC(=O)Nc1ccc(Cl)cc1)C1CCCO1 (stereo not drawn)	2	0	-2	-2
Cc1nnc(SCC(=O)Nc2ccc([N+](=O)[O-])cc2)n1C	1	5	1	0
NC(=O)c1sc2nc(-c3ccco3)ccc2c1N	-3	2	1	11*
Fc1ccc(C2Nc3cccc4cccc(c34)N2)cc1	25*	-4	1	2
CCC1(C)Cc2c(sc3nc(SC)[nH]c(=S)c23)CO1 (stereo not drawn)	.	.	-4	8.1*
Cc1c(Cl)cccc1NC(=O)NN1CCN(C)CC1	-3	9	-5	-3
CCOC(=O)C1CCCN(S(=O)(=O)CCNC(=O)c2ccc(F)cc2)C1 (stereo not drawn)	-9	-3	.	.
Cc1cc([N+](=O)[O-])cc2c1NCC1CC=CC21 (stereo not drawn)	-5	-2	-4	-3
CC(=O)NNC(=O)CN1C(=O)/C(=C/c2ccccc2)SC1=S	9	-4	9.6*	5
COc1cccc(CNC(=O)CCn2c(=O)c3cccn3c3cccnc32)c1	-4	4	0	0
CCn1c(C)c(C(C)=O)c(N2CCN(c3ccccc3)CC2)nc1=S	-5	-2	6.6*	2
Cc1cc(C(=O)OCC(=O)NC(C)c2ccccc2)c(C)o1 (stereo not drawn)	-4	3	0	-2
CCN(CC)CCN(C(=O)C1=COCCO1)c1nc2c(OC)ccc(OC)c2s1	10	-8	-4	8.9*
COC(=O)c1cc(Nc2cc(C)c3c(O)cccc3n2)cc(C(=O)OC)c1	12	-2	-4	2
Cc1ccc(-c2nc3c(c(SCC(=O)N4CCOCC4)n2)Cc2c(CO)cnc(C)c2O3)cc1	0	9	8.9*	3
SMILES	dFosB act	m5-HT2A agonist	IMP-1 inhibitor	VIM-2 inhibitor
O=C(Cc1ccccc1)Nc1ccc(N2CCCC2)cc1	68*	2	-3	-3
O=C(CCS(=O)(=O)c1ccc(Br)cc1)NC1CCCCCC1	-2	-3	4	-2
COc1ccc2cc(/C=N/O)c(Cl)nc2c1	10	1	-2	-4
COc1cc(/C=C2\SC(=S)N(NC(=O)c3ccc(O)cc3)C2=O)ccc1O	28*	-8	-7	-7
CC(C)(C)OC(=O)N[C@@H](Cc1ccccc1)c1nnc(SCC(=O)O)o1	7	4	-2	-3
CC(C)OC(=O)C(C(=O)C(F)(F)F)c1cc(NS(=O)(=O)c2ccc3ccccc3c2)c2ccccc2c1O (stereo not drawn)	-18	-1	9.1*	3
O=C(/C=C/Nc1ccc(S(=O)(=O)Nc2ncccn2)cc1)c1ccc(Cl)c(Cl)c1	-27	1	-3	-3
CCn1c(=O)c(C(C)=O)nc2ccccc21	3	7	5.9*	0
Cc1ccc(N/C(CSC(N)=O)=N/S(=O)(=O)c2ccccc2)cc1	1	4	4.8*	-1
Cc1ccc(C(=O)Nc2ccc(N3CCN(C)CC3)cc2)cc1	-2	-2	-7	9.7*
O=C(Nc1cc(Cl)ccc1Cl)C1CC(=O)N(c2ccccc2)C1 (stereo not drawn)	20*	-5	-4	-4
CC(=O)Nc1nnc(Cc2c[nH]c3ccccc23)s1	5	2	1	-2
COc1ccc(OCC(O)CNC(=O)Nc2ccccc2)cc1 (stereo not drawn)	7	-2	3	3
CCOC(=O)c1cc(-c2ccncc2)nc2c1c(C)nn2C	-57	-5	0	8.2*
CC(C)NC(=O)N(C)C[C@H]1Oc2ccc(NC(=O)C3CC3)cc2C(=O)N([C@H](C)CO)C[C@@H]1C	-6	9	.	.
CCc1cccc(C)c1NC(=O)C1=C(C(=O)O)CCCC1	0	0	7.8*	0
CC1CCCCC1NC(=O)CSc1nnc(-c2ccco2)n1N (stereo not drawn)	.	-4	.	.
CC[N+](CC)(CC)CCCCOc1ccc2c(c1)C(=O)c1cc(OCCCC[N+](CC)(CC)CC)ccc1-2	55*	2	0	0
CN(C)C(=O)c1cn(-c2ccccc2)c(=O)c2ccccc12	-2	0	1	-1
Cc1nnc(N2CCCC(C(=O)NCc3ccccc3F)C2)c2nn(-c3ccccc3)c(C)c12 (stereo not drawn)	-4	5	-1	-2
Cc1c(C#N)c(O)n(C)c(=O)c1N=Nc1ccc(S(N)(=O)=O)cc1	-1	-1	-5	10*
COc1ccc(S(=O)(=O)N2CCOCC2)cc1NC(=O)C1CC(=O)N(c2ccc3c(c2)OCCO3)C1 (stereo not drawn)	.	1	.	.
COc1ccc(Nc2cc(C)c3c(O)cccc3n2)cc1	?	-6	-1	8.8*
CCN1/C(=C/C(C)=C/c2sc3ccccc3[n+]2CC)Sc2ccccc21	507*	-4	-3	2
O=C(NNC(=O)c1ccccc1C(=O)O)c1ccc(S(=O)(=O)N2CCCCC2)cc1	-7	-7	-2	-5
SMILES	dFosB act	m5-HT2A agonist	IMP-1 inhibitor	VIM-2 inhibitor
O=C(Nc1nccs1)C1CCCN(S(=O)(=O)c2cccnc2)C1 (stereo not drawn)	0	4	4.8*	0
COc1ccc2ccccc2c1/C=N/N1C(=O)CSC1=S	-10	-9	22*	0
CN(C)[C@@H]1C(=O)C(C(=O)NCN2CCCC2)=C(O)[C@@]2(O)C(=O)C3=C(O)c4c(O)cccc4[C@@](C)(O)C3CC12 (stereo partly drawn)	.	.	5.7*	4
Cc1occc1C(=O)N(C)Cc1nc(-c2ccc(Cl)cc2)no1	-6	-5	-1	-2
CCCc1nnc(NC(=O)CCN2C(=O)c3ccccc3C2=O)s1	19*	3	-3	-3
Cc1ccc2nc(C(Cl)(Cl)Cl)nc(N/N=C/c3ccncc3)c2c1	-2	4	-3	11*
